# From BindingDB's records for doi:10.1021/jm0300835 (Duke University, 2003)
# Experiments:
# [1] = target: T1, M-phase inducer phosphatase 2 (Homo sapiens, UniProt P30305); assay: Inhibitory concentration of compound against mutant WT of Cdc25B phosphatase was determined
# T1 sequence (P30305 whole entry): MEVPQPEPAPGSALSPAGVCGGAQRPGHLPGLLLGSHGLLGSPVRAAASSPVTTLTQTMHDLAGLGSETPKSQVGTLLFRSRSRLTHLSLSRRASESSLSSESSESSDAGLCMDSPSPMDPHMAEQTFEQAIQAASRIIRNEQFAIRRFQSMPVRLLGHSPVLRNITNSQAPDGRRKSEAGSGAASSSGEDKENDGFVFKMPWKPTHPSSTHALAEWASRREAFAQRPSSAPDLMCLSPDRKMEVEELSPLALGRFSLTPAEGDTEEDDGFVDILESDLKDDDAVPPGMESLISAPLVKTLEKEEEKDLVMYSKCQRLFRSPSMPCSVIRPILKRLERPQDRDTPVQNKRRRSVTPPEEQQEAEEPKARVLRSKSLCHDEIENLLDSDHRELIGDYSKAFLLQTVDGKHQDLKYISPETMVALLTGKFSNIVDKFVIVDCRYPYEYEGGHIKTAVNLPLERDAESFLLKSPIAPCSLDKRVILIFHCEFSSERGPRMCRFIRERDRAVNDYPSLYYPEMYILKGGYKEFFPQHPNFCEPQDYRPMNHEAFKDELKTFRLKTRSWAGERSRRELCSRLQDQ
# How it was run: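 Cdc25B catalytic domain constructs (wild-type, site-directed point mutants, truncated); activity with 3-O-methylfluorescein phosphate at 50 μM (~5 × Km), product read at 477 nm by UV-vis under initial velocity (2–5% turnover); eight inhibitor concentrations, IC50 fitted; values are mean of two determinations.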
# [2] = target: T1, M-phase inducer phosphatase 2; assay: Inhibitory concentration of compound against Cdc25B phosphatase was determined using CDK2-p-TpY/Cyclin A as a substrate
# How it was run: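 Cdc25B IC50 with Cdk2-pTpY/CycA protein substrate at 300 nM; eight inhibitor concentrations; time-dependent assays; 1 mg/mL BSA carrier added only after TCA quench, not during reaction.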
# [3] = target: T1, M-phase inducer phosphatase 2; assay: Eight point inhibitory concentration against Cell division cycle 25B was determined
# How it was run: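 Cdc25B activity read by UV-vis at 477 nm as product formed from 3-O-methylfluorescein phosphate (mFP) at 50 μM (~5 × Km), time-dependent, initial-velocity conditions (2–5% turnover); eight inhibitor concentrations, IC50 fitted to eq 1. Each reaction compared with a simultaneous no-inhibitor control; selected compounds run in duplicate.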
# [4] = target: T1, M-phase inducer phosphatase 2; assay: Inhibitory concentration of compound against mutant F475A of Cell division cycle 25B was determined
# How it was run: (§1)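 Cdc25B catalytic-domain point mutants, a truncated form and wild type were assayed with 3-O-methylfluorescein phosphate as substrate, monitored at 477 nm under initial velocity conditions. Values are the mean of two separate determinations.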
# [5] = target: T1, M-phase inducer phosphatase 2; assay: Inhibitory concentration of compound against mutant E478Q of Cell division cycle 25B was determined; how it was run: as §1
# [6] = target: T1, M-phase inducer phosphatase 2; assay: Inhibitory concentration of compound against mutant E474Q of Cell division cycle 25B was determined; how it was run: as §1
# [7] = target: T1, M-phase inducer phosphatase 2; assay: Inhibitory concentration of compound against mutant M531A of Cell division cycle 25B was determined; how it was run: as §1
# [8] = target: T2, M-phase inducer phosphatase 3 (Homo sapiens, UniProt P30307); assay: Eight point inhibitory concentration against […] was determined
# T2 sequence (P30307 whole entry): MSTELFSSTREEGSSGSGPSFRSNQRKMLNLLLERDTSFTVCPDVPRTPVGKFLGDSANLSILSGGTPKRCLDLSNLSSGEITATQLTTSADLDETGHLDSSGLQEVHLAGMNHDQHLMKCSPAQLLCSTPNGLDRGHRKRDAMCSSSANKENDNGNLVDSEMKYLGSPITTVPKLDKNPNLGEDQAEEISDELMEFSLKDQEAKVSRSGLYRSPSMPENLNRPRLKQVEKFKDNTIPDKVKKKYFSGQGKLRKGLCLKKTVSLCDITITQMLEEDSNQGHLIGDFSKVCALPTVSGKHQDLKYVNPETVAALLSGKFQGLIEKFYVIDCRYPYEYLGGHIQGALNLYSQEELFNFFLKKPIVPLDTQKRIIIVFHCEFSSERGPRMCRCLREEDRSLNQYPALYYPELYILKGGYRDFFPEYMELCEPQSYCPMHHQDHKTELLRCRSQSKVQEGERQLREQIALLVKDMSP
# How it was run: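 Phosphatase activity measured with 3-O-methylfluorescein phosphate at 50 μM (~5 × Km), product formation followed at 477 nm by UV-vis under initial velocity conditions (2–5% turnover) in time-dependent assays. Eight inhibitor concentrations were used, and IC50 was obtained by fitting to a dose–response equation.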
SMILES,IC50 [1],IC50 [2],IC50 [3],IC50 [4],IC50 [5],IC50 [6],IC50 [7],IC50 [8]
"O=C1CC(=O)C(=O)C(c2c[nH]c3ccccc23)C1=O [2,5-Dihydroxy-3-(1H-indol-3-yl)-[1,4]benzoquinone]",18 µM,> 50 µM,18 µM,–,–,–,–,–
"CC(C)=CCc1cccc2c(C3C(=O)C(=O)CC(=O)C3=O)c[nH]c12 [2,5-Dihydroxy-3-[7-(3-methyl-but-2-enyl)-1H-indol-3-yl]-[1,4]benzoquinone]",–,–,–,> 50 µM,6.5 µM,> 50 µM,6.5 µM,15 µM
